Experimental data taken from ChEMBL document CHEMBL4825688, “Synthesis, biological evaluation and molecular modeling of benzofuran piperidine derivatives as Aβ antiaggregant” (Eur J Med Chem, 2021).
The source made the active and inactive calls. The rule behind the calls is not given here.

What was measured:
[1] = target: T1, Amyloid-beta precursor protein (Homo sapiens, UniProt P05067); assay: Inhibition of human amyloid beta (25 to 35) self-induced aggregation at 100 uM after 48 hrs by thioflavin-T fluorescence relative to control
T1 sequence (P05067 whole entry): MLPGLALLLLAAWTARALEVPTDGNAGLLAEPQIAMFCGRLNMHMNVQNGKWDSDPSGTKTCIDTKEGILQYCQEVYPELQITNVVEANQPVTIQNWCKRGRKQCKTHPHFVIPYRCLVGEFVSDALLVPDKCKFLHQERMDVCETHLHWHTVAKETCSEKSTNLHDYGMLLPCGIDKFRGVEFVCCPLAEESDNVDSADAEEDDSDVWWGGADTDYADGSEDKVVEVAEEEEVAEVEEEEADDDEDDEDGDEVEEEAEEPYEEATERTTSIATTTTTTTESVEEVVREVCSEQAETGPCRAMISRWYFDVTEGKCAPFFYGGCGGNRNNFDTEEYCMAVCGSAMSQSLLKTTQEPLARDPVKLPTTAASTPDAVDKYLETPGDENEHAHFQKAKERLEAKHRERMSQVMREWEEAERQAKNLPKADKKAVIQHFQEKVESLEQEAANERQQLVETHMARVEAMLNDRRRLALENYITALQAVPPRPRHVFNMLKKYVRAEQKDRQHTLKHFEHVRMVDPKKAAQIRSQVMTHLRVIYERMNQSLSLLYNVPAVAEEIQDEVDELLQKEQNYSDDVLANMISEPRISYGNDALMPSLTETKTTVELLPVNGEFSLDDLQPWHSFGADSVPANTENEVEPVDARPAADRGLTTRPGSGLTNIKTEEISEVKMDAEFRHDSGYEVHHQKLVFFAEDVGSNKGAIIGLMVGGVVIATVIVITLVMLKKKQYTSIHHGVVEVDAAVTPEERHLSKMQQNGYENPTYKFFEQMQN
Summary of the method: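 Aβ25-35 (10 μM, DMSO stock diluted) incubated with test compound (100 μM) in 0.05 M potassium phosphate buffer (pH 7.4) containing 0.01 M NaCl, 37 °C, 48 h; then ThT (200 μM) in 50 mM glycine-NaOH (pH 8.0) added and fluorescence read. Mean ± SD of three experiments.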

Acetylcholinesterase = Acetylcholinesterase (Homo sapiens, UniProt P22303); assay: Inhibition of recombinant human AChE using acetylthiocholine iodide as substrate measured after 7 mins by Ellman's method
Chain of Acetylcholinesterase (P22303 whole entry): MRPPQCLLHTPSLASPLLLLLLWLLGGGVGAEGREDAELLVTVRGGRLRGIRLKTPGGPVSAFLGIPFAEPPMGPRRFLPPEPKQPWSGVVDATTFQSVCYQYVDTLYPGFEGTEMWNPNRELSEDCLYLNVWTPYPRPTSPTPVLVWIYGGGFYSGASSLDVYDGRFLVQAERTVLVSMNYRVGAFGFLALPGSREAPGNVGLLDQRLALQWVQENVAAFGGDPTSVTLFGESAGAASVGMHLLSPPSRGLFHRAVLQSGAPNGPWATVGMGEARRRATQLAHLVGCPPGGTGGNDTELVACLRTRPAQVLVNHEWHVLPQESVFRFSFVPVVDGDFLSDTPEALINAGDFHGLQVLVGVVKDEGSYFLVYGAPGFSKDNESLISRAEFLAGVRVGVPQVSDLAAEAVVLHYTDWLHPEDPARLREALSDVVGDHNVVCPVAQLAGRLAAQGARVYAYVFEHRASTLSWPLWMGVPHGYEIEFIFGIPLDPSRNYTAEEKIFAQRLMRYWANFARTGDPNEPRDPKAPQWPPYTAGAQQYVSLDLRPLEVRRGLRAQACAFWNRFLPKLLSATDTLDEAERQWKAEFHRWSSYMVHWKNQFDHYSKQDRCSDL

Cholinesterase = Cholinesterase (Homo sapiens, UniProt P06276); assay: Inhibition of recombinant human BuChe using S-butyrylthiocholine iodide as substrate measured after 7 mins by Ellman's method
Chain of Cholinesterase (P06276 whole entry): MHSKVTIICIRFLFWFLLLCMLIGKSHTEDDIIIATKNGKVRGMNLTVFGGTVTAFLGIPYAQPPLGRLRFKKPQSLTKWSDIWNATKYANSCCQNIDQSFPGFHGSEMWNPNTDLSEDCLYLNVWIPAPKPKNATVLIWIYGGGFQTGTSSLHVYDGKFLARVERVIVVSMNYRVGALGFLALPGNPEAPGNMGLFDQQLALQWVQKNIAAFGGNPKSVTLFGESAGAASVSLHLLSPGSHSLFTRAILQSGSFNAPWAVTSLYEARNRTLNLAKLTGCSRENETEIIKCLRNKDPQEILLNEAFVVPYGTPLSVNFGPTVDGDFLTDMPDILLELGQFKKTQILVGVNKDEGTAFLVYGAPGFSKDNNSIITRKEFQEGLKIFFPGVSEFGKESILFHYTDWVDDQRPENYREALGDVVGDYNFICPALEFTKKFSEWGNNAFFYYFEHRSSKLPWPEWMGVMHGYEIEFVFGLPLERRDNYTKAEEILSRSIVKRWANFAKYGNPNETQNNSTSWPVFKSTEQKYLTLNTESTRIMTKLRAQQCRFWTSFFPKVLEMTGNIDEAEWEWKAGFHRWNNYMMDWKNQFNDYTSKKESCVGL

Homo sapiens = organism: Homo sapiens; assay: Selectivity index, ratio of IC50 for human BuChE to IC50 for human AChE
[2] = Cytotoxicity against human SH-SY5Y cells assessed as cell viability at 10 uM measured after 48 hrs by MTT assay relative to control
SH-SY5Y [3] = assay: Neuroprotective activity against amyloid beta (25 to 35)-induced cell damage in human SH-SY5Y cells assessed as neuronal viability at 10 uM measured after 24 hrs in presence of amyloid beta (25 to 35) by MTT assay (reference value: 68.66 +/- 0.11 %); format: functional
SH-SY5Y [4] = assay: Neuroprotective activity against amyloid beta (25 to 35)-induced cell damage in human SH-SY5Y cells assessed as increase in neuronal viability measured after 24 hrs in presence of amyloid beta (25 to 35) by MTT assay; format: functional, cell-based; details: dose 1-10 µM
SH-SY5Y [5] = assay: Neuroprotective activity against amyloid beta (25 to 35)-induced cell damage in human SH-SY5Y cells assessed as LDH release at 10 uM measured after 24 hrs in presence of amyloid beta (25 to 35) by LDH assay (reference value: 364.06 +/- 2.15 %); format: functional
SH-SY5Y [6] = assay: Neuroprotective activity against amyloid beta (25 to 35)-induced cell damage assessed as cell viability in human SH-SY5Y cells by measuring ATP at 10 uM measured after 24 hrs in presence of amyloid beta (25 to 35) by CellTiter-Glo luminescent cell viability assay (reference value: 90.95 +/- 0.82 %); format: functional
[7] = Antioxidant activity assessed as DPPH radical scavenging activity at 50 uM incubated for 1 hrs under light restrictive condition by UV-microplate reader assay relative to control; format: functional
Summary of the method: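 DPPH stock 56 mM and compound stock 500 mM in anhydrous methanol; compound at 50 µM final with DPPH in methanol. Absorbance read at 517 nm after 30 s shaking, then again after 1 h at room temperature in the dark. Scavenging % = (A control − A sample)/A control ×100.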

SH-SY5Y [8] = assay: Neuroprotective activity against amyloid beta (25 to 35)-induced oxidative stress in human SH-SY5Y cells assessed as decrease in intracellular ROS production at 10 uM incubated with amyloid beta (25 to 35) for 24 hrs by DCFH-DA staining-based flow cytometric analysis; format: functional, cell-based
Summary of the method: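 SH-SY5Y (1×10⁶ cells/well) grown 24 h, then exposed to unaggregated Aβ25-35 (10 µM) ± compounds (10 µM) for 24 h at 37 °C. After three PBS washes, cells were loaded with DCFH-DA (10 µM) for 30 min, rinsed, pelleted at 1500 rpm for 5 min, resuspended in PBS and analyzed by flow cytometry (10,000 events). Mean ± SD of three experiments.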

[9] = target: T1, Amyloid-beta precursor protein; assay: Inhibition of amyloid beta(25 to 35) (unknown origin) binding to human SH-SY5Y cell plasma membrane at 10 uM measured after 20 mins by UV-vis microplate reader assay; format: cell membranes
Summary of the method: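 SH-SY5Y cells seeded 24 h, then fresh medium with Aβ25-35 (10 µM) ± compounds (10 µM) for 30, 60 and 120 min. After two PBS washes, bound peptide was stained with Congo red in PBS for 20 min and read at 540 nm. Values are % of untreated cells (100%).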

SH-SY5Y [10] = assay: Neuroprotective activity against amyloid beta (25 to 35)-induced cell damage in human SH-SY5Y cells assessed as viable at 10 uM by annexin-V and propidium iodide staining based flow cytometry analysis assay (reference value: 88.2 %); format: functional
Summary of the method: (§1)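 SH-SY5Y cells exposed to Aβ25-35 (10 µM) ± compounds (10 µM), then trypsinized, washed with PBS and pelleted at 1000 rpm for 3 min. Cells were stained with FITC-Annexin V and PI in binding buffer for 15 min at room temperature and analyzed by flow cytometry (10,000 events). Mean ± SD of three experiments.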

SH-SY5Y [11] = assay: Neuroprotective activity against amyloid beta (25 to 35)-induced cell damage in human SH-SY5Y cells assessed as early apoptotic cell at 10 uM by annexin-V and propidium iodide staining based flow cytometry analysis assay (reference value: 10.9 %); format: functional; summary of the method: as §1
SH-SY5Y [12] = assay: Neuroprotective activity against amyloid beta (25 to 35)-induced cell damage in human SH-SY5Y cells assessed as late apoptotic cell at 10 uM by annexin-V and propidium iodide staining based flow cytometry analysis assay (reference value: 0.890 %); format: functional; summary of the method: as §1
SH-SY5Y [13] = assay: Neuroprotective activity against amyloid beta (25 to 35)-induced cell damage in human SH-SY5Y cells assessed as necrotic cell at 10 uM by annexin-V and propidium iodide staining based flow cytometry analysis assay (reference value: 0 %); format: functional; summary of the method: as §1

Row | SMILES | inhibition [1] [%] | IC50 (Acetylcholinesterase) [µM] | IC50 (Cholinesterase) [µM] | Selectivity Index (Homo sapiens) | viability at 48 h, 10 µM ([2]; SH-SY5Y cells) [%] | Activity (SH-SY5Y [3]) [%] | Activity [7] [%] | other results
1 | COc1ccc(OC)c(CN2CCC(c3oc4ccccc4c3C(=O)c3ccc(OC)c(OC)c3)CC2)c1 | 37.4 | 55.4 | 66.3 | 1.19 | – | – | – | –
2 | c1ccc(CN2CCC(c3cc4ccccc4o3)CC2)cc1 | 55.4 | 5.07 | 54.3 | 10.8 | 105 | 88.91 | 18.2 | Activity (SH-SY5Y [4]): Dose-Dependent Effect; Activity (SH-SY5Y [5]): 294.64%; Activity (SH-SY5Y [6]): 101.59%; Activity (SH-SY5Y [8]): Active; inhibition (INH) [9]: Active; Activity (SH-SY5Y [10]): 97.5%; Activity (SH-SY5Y [11]): 1.08%; Activity (SH-SY5Y [12]): 0.55%; Activity (SH-SY5Y [13]): 0.03%
3 | COc1ccc(CN2CCC(c3oc4ccccc4c3C(=O)c3ccc(OC)cc3)CC2)cc1 | 45 | 59.7 | 59.7 | 0.99 | – | – | – | –
4 | COc1ccc(CN2CCC(c3cc4ccccc4o3)CC2)cc1OC | 14.7 | 52.8 | 64.6 | 1.2 | – | – | – | –
5 | Oc1ccc(/C=C/c2cc(O)cc(O)c2)cc1 | – | – | – | – | – | – | 45.7 | –
6 | COc1ccc(CN2CCC(c3oc4ccccc4c3C(=O)c3ccccc3)CC2)cc1OC | 42.9 | 45.3 | > 100 | – | – | – | – | –
7 | COc1cc(/C=C/C(=O)CC(=O)/C=C/c2ccc(O)c(OC)c2)ccc1O [CURCUMIN] | – | – | – | – | 60 | 45.95 | – | –
8 | COc1cc2c(cc1OC)C(=O)C(CC1CCN(Cc3ccccc3)CC1)C2 (stereo unspecified) [DONEPEZIL] | – | – | – | – | – | 60.82 | – | viability at 48 h, 10 µM ([2]; sh-sy5y): 101%
9 | COc1ccc(CN2CCC(c3cc4ccccc4o3)CC2)cc1 | 8.04 | 92.8 | > 100 | – | – | – | – | –
10 | O=C(c1ccccc1)c1c(C2CCN(Cc3ccccc3)CC2)oc2ccccc12 | 61.9 | 41.3 | > 100 | – | 107 | 76.06 | 21.6 | Activity (SH-SY5Y [5]): 316.05%; Activity (SH-SY5Y [6]): 95.49%; Activity (SH-SY5Y [8]): Active; inhibition (INH) [9]: Active; Activity (SH-SY5Y [10]): 98.1%; Activity (SH-SY5Y [11]): 0.77%; Activity (SH-SY5Y [12]): 0.65%; Activity (SH-SY5Y [13]): 0.52%
11 | COc1ccc(CN2CCC(c3oc4ccccc4c3C(=O)c3ccccc3)CC2)cc1 | 42.2 | 97.1 | 62.6 | 0.6 | – | – | – | –
12 | COc1ccc(OC)c(CN2CCC(c3oc4ccccc4c3C(=O)c3ccccc3)CC2)c1 | 39.4 | 58.2 | 33.5 | 0.45 | – | – | – | –
13 | COc1cc(/C=C/C(=O)O)ccc1O | – | – | – | – | – | – | 50 | –
14 | Oc1ccc(CN2CCC(c3cc4ccccc4o3)CC2)cc1 | 48.3 | 34.9 | 64.6 | 1.8 | 96.4 | – | 12.2 | –
15 | CCc1ccc(CN2CCC(c3cc4ccccc4o3)CC2)cc1 | 19.9 | 64.2 | > 100 | – | – | – | – | –
16 | COc1ccc(C(=O)c2c(C3CCN(Cc4cc(OC)ccc4OC)CC3)oc3ccccc23)cc1 | 46 | 61 | 61.7 | 1.01 | – | – | – | –
17 | Clc1ccc(CN2CCC(c3cc4ccccc4o3)CC2)cc1 | 24.4 | 98.5 | > 100 | – | – | – | – | –
18 | COc1ccc(C(=O)c2c(C3CCN(Cc4ccccc4)CC3)oc3ccccc23)cc1 | 47.4 | 48.3 | 52.1 | 1.07 | 107 | 75.17 | 17.6 | Activity (SH-SY5Y [5]): 285%; Activity (SH-SY5Y [6]): 100.79%
19 | COc1ccc(CN2CCC(c3oc4ccccc4c3C(=O)c3ccc(OC)c(OC)c3)CC2)cc1OC | 54.4 | 68 | 62.2 | 0.9 | – | – | – | –
20 | Cc1c(C)c2c(c(C)c1O)CCC(C)(C(=O)O)O2 (stereo unspecified) | – | – | – | – | – | – | 55.5 | –
21 | c1ccc2oc(C3CCNCC3)cc2c1 | 45.5 | 61.2 | 64.4 | 1 | – | – | – | –
22 | COc1ccc(OC)c(CN2CCC(c3cc4ccccc4o3)CC2)c1 | 51.8 | 23.9 | 35.5 | 0.04 | 102 | 79.09 | 11.9 | Activity (SH-SY5Y [5]): 324.83%; Activity (SH-SY5Y [6]): 102.53%
23 | Fc1ccc(CN2CCC(c3cc4ccccc4o3)CC2)cc1 | 57.7 | 21.3 | 55.8 | 2.6 | 101 | 80.8 | 10.8 | Activity (SH-SY5Y [4]): Dose-Dependent Effect; Activity (SH-SY5Y [5]): 287.37%; Activity (SH-SY5Y [6]): 104.56%; Activity (SH-SY5Y [8]): Active; inhibition (INH) [9]: Active; Activity (SH-SY5Y [10]): 98.2%; Activity (SH-SY5Y [11]): 1.2%; Activity (SH-SY5Y [12]): 0.05%; Activity (SH-SY5Y [13]): 1.58%
